From PubChem
Hits are enriched below; roughly 2.4% of the tested compounds scored in any of these assays.
Rpn11 block – inhibitors of human proteasome Rpn11 | AID 588493 | inhibition, % at 20 µM | O00487 | human 26S proteasome, Ub4-pepOG fluorescence polarization; 20S core pre-blocked with epoxomicin | hit rate 0.59% among 360,000;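 active means inhibition at 20 µM, scaled to each plate's controls, above about 33%, limit read from the data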
Rin1-Abl PPI inh – blocks binding of human Rin1 to Abl; P00519+Q13671; TR-FRET Rin1/Abl binding, biochemical; inhibition, % at 7.35 µM; hit rate 0.4% among 360,000; AID 588664; in the data active means inhibition above about 5%, passing the limit was not always enough
Neddyl block – blocks human cullin neddylation; P61081+Q13564; TR-FRET cullin neddylation, biochemical; hit rate 0.58% among 360,000; inhibition, % at 25 µM; in the data active means inhibition above about 36%
TPT1 inhibitor – inhibitors of Candida albicans tRNA 2'-phosphotransferase TPT1 | recombinant caTPT1, FP RNA substrate dephosphorylation | inhibition, % at 5 µM | hit rate 0.81% among 300,000;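 active means inhibition above the mean of all tested compounds plus 3 SD, set per screening campaign, cut at about 24% in these data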;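 further: plate controls were DMSO alone for no effect and ferristatin control at 100 nM for full effect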
CSN inh – inhibitors of human CSN-mediated cullin deneddylation. Q92905. Purified CSN, SCF-Nedd8-OG deneddylation, fluorescence polarization. inhibition, % at 12.5 µM. hit rate 0.38% among 360,000;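 active means pattern-corrected inhibition above about 35%, with an unprinted fluorescence ratio check between 0.5 and 1.5, limit read from the data, passing the limit was not always enough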;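 further: 0% = enzyme with substrate and 100% = substrate without enzyme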
Target sequence (Q92905 whole entry, looked up, one chain of several): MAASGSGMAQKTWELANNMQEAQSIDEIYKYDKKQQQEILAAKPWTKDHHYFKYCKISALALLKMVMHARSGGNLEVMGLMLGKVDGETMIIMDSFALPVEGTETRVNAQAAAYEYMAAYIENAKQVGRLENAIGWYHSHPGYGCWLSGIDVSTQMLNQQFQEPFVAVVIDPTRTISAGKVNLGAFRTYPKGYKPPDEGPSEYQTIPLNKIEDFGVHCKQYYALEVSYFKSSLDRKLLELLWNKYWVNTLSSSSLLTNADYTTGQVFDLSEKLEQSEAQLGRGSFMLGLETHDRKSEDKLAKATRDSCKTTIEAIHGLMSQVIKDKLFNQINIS
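Detection – fluorescence polarization · System – HEK293T-derived human Csn5 enzyme · Controls – substrate-only high control, full reaction low control · Timing – 90 min, room temperature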
HNF4A DNA FP – change in binding of human HNF4 alpha to DNA | P41235 | HNF4a-FITC DNA binding, fluorescence polarization, 1 h | activity change, % at 10 µM | hit rate 0.3% among 360,000 | AID 1224865; in the data active means activity change above about 30%, passing the limit was not always enough
caTPT1 confirm – TPT1 (C. albicans) inhibition, confirmation; hit rate 74% among 2,400; AID 2149; recombinant caTPT1, fluorescence polarization, RNase T1 coupled; inhibition, % at 5 µM; shares compounds with TPT1 inhibitor;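 active means inhibition above the primary screen limit, the mean inhibition of all tested compounds plus 3 SD, cut at about 25% in these data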
RNase T1 counter – RNase T1 inhibition in TPT1 counter-screen; shares compounds with TPT1 inhibitor; RNase T1 cleavage, fluorescence polarization, 1536-well; inhibition, % at 5 µM; hit rate 83% among 2,400; AID 2153;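 active means inhibition above the solvent-only control well mean plus 3 SD, limit set per screening run, cut at about 23% in these data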;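 further: plate controls were DMSO wells with enzyme for no effect and wells without RNase T1 for full effect; inhibitors block cleavage so intact labeled substrate keeps polarization high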
Target sequence (P00651 whole entry, looked up): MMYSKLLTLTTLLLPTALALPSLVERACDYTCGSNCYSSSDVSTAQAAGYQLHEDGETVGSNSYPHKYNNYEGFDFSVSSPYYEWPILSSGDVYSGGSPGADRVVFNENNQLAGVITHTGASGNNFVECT
* marks the source's active call; other numbers are inactive results; x = no result given.

SMILES	Rpn11 block	Rin1-Abl PPI inh	Neddyl block	TPT1 inhibitor	CSN inh	HNF4A DNA FP	caTPT1 confirm	RNase T1 counter
CCCCNC(=O)C1C(c2ccc(OC)cc2)=Nc2ccccc2N1C(=O)Cc1cc(OC)cc(OC)c1 (configuration not stated)	x	x	32	x	2	1	x	x
O=C(CN1C(=O)S/C(=C/c2ccc(N3CCOCC3)cc2)C1=O)N1CCOCC1	x	-12	-46	40*	11	15	61*	73*
Cc1c(CC(=O)NCCCO)c(=O)oc2cc3c(cc12)CCC(C)(C)O3	-6	1	x	-3	-2	-5	x	x
COc1ccc(-n2c(N)c(C(=O)NCc3ccco3)c3nc4ccccc4nc32)c(OC)c1	33	-1	x	39*	25	3	10	17
CCCN1CCN(CCCNC(=O)c2cc3c(=O)[nH]c4ccccc4c3s2)CC1	-3	-2	x	0	9	5	x	x
COc1nc(N)c(S(=O)(=O)c2ccc(C)cc2)cc1C#N	32	3	14	29*	9	16	21	29*
COc1ccc(OCC(=O)N/N=C(\C)c2cc3ccccc3o2)cc1	-2	0	-15	27*	3	2	24	35*
COc1cccc(C(=O)NC(=O)Nc2cc(C)on2)c1	2	-5	16	27*	-5	0	12	17
Cc1cccc(N(Cc2ccccc2)C(=O)c2ccc(C)c(S(=O)(=O)N3CCOCC3)c2)c1	-2	1	-13	x	0	3	x	x
C#CCOCCOCCOCCNc1nc(N2CCN(C(=O)CCCCCCCCCCNC(=O)Cn3cc(C[C@@H](C)O)nn3)CC2)nc(N2CCN(C(=O)CCCCCCCCCCNC(=O)[C@@H]([C@H](C)CC)n3cc(CCCCCN)nn3)CC2)n1	7	10	4	-4	4	8	x	x
O=C(CCn1c(=O)c2cccn2c2ccccc21)Nc1ccc(F)cc1	7	-4	-7	-1	4	8	x	x
CC(=O)CCC(=O)NC1CCCc2c1cnn2-c1ccc(C(C)(C)C)cc1 (configuration not stated)	0	0	8	-1	-4	1	x	x
N#C/C(C(N)=O)=C1/SC(Cc2ccc(F)cc2)C(=O)N1c1ccccc1 (configuration not stated)	21	-2	3	28*	0	2	4	5
O=C1OCC(c2ccc(Cl)s2)=C1c1ccccc1[N+](=O)[O-]	-1	3	-34	-1	-3	-2	x	x
O=S(=O)(Nc1nnc(C2CC2)s1)c1ccccc1	0	2	0	-2	4	2	x	x
CCCN1C(=O)/C(=C/c2ccc(N3CCCC3)c(C)c2)NC1=S	x	-4	-75	134*	56	141	139*	130*
COc1ccc(NC(=O)CSc2ccc3nnc(CCNC(=O)c4ccccc4)n3n2)cc1	-17	1	-2	41*	-5	1	3	7
CCC(C)NC(=O)/C(=C/c1ccco1)c1ccccc1 (configuration not stated)	4	-2	13	3	7	2	x	x
CCSC1=N/C(=C\C=C2/Oc3ccccc3N2CC)C(=O)S1	x	-8	-85	138*	118	187	148*	143*
COc1ccc(C)cc1N(CC(=O)Nc1ccc(S(=O)(=O)N2CCOCC2)cc1)S(C)(=O)=O	8	2	12	-4	7	0	x	x
O=C(NCc1cc(Cl)cc(Cl)c1)c1ccc2nc([C@H]3C[C@H](O)[C@@H](CO)O3)[nH]c2c1	-6	1	0	x	-3	2	x	x
CC1=NN(c2ccccc2)C(=O)C1N=Nc1ccc(C)cc1 (configuration not stated)	x	x	x	-2	x	x	x	x
C#CCOCCOCCOCCNc1nc(N2CCOCC2)nc(N2CCN(C(=O)[C@H](CCCCN)n3cc(CCC(=O)O)nn3)CC2)n1	6	0	-21	x	-3	2	x	x
CCn1c(O)c(/C=N/N=C/c2ccccc2)c2ccc(C3=NNC(=O)CC3)cc21	x	-5	27	61*	-77	-10	72*	84*
CCc1cc(C(=O)OC)c(NC(=O)CC2SC(=NC)N(C)C2=O)s1 (configuration not stated)	0	-1	-17	1	4	-5	x	x
SMILES	Rpn11 block	Rin1-Abl PPI inh	Neddyl block	TPT1 inhibitor	CSN inh	HNF4A DNA FP	caTPT1 confirm	RNase T1 counter
COc1ccc(CCNC(=O)CSc2nnc(C(C)N(C)C)n2Cc2ccccc2)cc1OC (configuration not stated)	1	-4	7	100*	-4	2	-1	3
COC(=O)c1cc(NC(=O)c2cccc(C(F)(F)F)c2)c(=O)oc1C/C=N/OCc1cccc(Cl)c1Cl	x	4	21	35*	15	28	38*	45*
CC(=O)c1sc2nc(CSc3nnnn3-c3ccccc3)[nH]c(=O)c2c1C	x	-10	-15	71*	46*	38*	69*	81*
COC(=O)Cn1ncc(N2CC(C)OC(C)C2)c(Cl)c1=O (configuration not stated)	5	-1	-8	-1	6	0	x	x
OC[C@@H]1CN(Cc2ccc(-c3ccccc3)cc2)C[C@H](n2cnc3c(Nc4ccccc4)ncnc32)O1	8	2	x	x	3	3	x	x
CCCS(=O)(=O)NC(=O)C1(C)CCCN(C(=O)c2ccc(C(=O)OC)cc2)C1 (configuration not stated)	2	1	-7	x	-3	1	x	x
O=C(O)CCCNc1cc(N2CCN(C(=O)c3ccco3)CC2)c2noc3c2c1C(=O)c1ccccc1-3	x	-4	-12	96*	19	12	170*	141*
CCN(CC)c1ccc(C=C2C(=O)OC(C)(C(C)(C)C)OC2=O)cc1 (configuration not stated)	x	-2	-2	78*	19	5	162*	152*
O=C(CCN1C(=O)/C(=C/c2cccs2)SC1=S)Nc1ccc(C(=O)O)cc1	25	1	-27	31*	10	8	29*	39*
CCn1cc(/C=C/c2cc[n+](C)cc2)c2ccccc21	x	-126	-181	39*	-73	81	43*	50*
CN(C)c1ccc(/C=C(\NC(=O)c2ccccc2)C(=O)NCCN2CCOCC2)cc1	18	-2	-2	28*	5	1	17	23*
O=C(O)/C=C/C(=O)c1c(-c2ccccc2)[nH]c2ccccc12	4	2	9	-2	7	-5	x	x
O=c1oc2c(O)c(O)cc3c(=O)oc4c(O)c(O)cc1c4c23	39	61*	1	81*	55	-91	92*	17
Cn1c(=O)c(/C=C/c2ccc(F)cc2)nc2ccccc21	-1	-4	38	x	-10	2	x	x
COc1ccc(/C=N/c2sc3c(c2C#N)CCN(Cc2ccccc2)C3)c(O)c1	x	x	x	11	x	x	x	x
CCOC(=O)N1CCN(/C=C(\C#N)c2nc3ccccc3s2)CC1	x	2	-22	75*	6	29	44*	54*
O=C(CCN1C(=O)/C(=C/c2cccs2)SC1=S)Nc1ccccn1	x	-2	-23	33*	14	33*	31*	42*
COc1ccc(-n2ccc(=O)c(C(=O)O)n2)c(OC)c1	-9	2	20	-3	2	-3	x	x
